From PubChem
D1 allo mod – D1 dopamine receptor (human) allosteric modulation; B-score at 10 µM; HEK293 D1, CRE-luciferase, dopamine EC30 potentiation; actives deviate in either direction; AID 641; 58,000 tested, 5.9% active;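 active = luminescence count or its row- and column-corrected plate score outside the 99.7% band of the plate's sample wells, on either side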
Target sequence (P21728 whole entry, looked up): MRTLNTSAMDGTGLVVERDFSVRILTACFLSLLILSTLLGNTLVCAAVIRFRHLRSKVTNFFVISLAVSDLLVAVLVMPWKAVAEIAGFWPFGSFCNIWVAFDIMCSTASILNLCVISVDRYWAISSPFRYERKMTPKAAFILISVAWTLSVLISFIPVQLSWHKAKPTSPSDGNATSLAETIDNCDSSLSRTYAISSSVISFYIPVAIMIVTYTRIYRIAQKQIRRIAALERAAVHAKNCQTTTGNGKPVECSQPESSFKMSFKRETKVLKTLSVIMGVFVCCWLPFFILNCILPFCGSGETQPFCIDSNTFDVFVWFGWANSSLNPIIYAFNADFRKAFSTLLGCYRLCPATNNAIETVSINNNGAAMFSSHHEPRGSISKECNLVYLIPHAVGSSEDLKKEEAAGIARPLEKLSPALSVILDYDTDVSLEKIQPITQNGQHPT
hDAT+cocaine – human DAT dopamine uptake with cocaine, either direction; Q01959; AID 449768; B-score at 10 µM; LLC-PK1 hDAT cells, [14C]-dopamine uptake with cocaine IC80; actives deviate in either direction; 110,000 tested, 1.3% active;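 active = Z score or B-score, a plate-position-corrected score, falls beyond the plate's 99.7% confidence bounds, in either direction; inactive = both scores lie inside the 99.7% bounds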;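 also: scored against the spread of the other compound wells on the same plate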
PostGolgi yeast – growth inhibition of a yeast mutant, post-Golgi transport screen; post-Golgi transport phenotypic cell assay; inhibition, % at 10 µM; 98,000 tested, 0.9% active; AID 739;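 also: yeast cells grown in 1536-well plates; yeast grown about 18 h at 30C before absorbance read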
PostGolgi ctrl – growth of the yeast control strain, post-Golgi counter-screen; 98,000 tested, 5% active; inhibition, % at 10 µM; efflux-deficient yeast background strain, growth absorbance A615, 16 h
Ecoli tolC – E. coli tolC mutant growth inhibition; E. coli BW25113 tolC mutant growth, OD615; growth inhibition, % at 10 µM (by protocol); 65,000 tested, 2.2% active;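 active = growth inhibition at or above a cutoff equal to the mean over every tested compound plus 3 SD, cut at about 60% in these data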;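 also: growth measured after 20 h incubation at 37 °C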
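Test system: E. coli BW25113 ΔtolC::kan bacteria | Medium: Kanamycin-containing LB broth (50 µg/mL) | Dosing: One dose of 10 µM final | Times: 20 h incubation with compound, 37 °C | Detection: Optical density read at 615 nm | Read-out basis: Percent growth inhibition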
Ecoli WT expand – E. coli BW25113 growth inhibition, expanded screen; OD600 absorbance; growth inhibition, % at 100 µM; 98,000 tested, 0.15% active;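 active = growth inhibition above about 50% at one test dose, limit read from the data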;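 also: growth measured after 20 h incubation at 37 °C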
* hit, by the source's call; / = not tested or not shown. Most compounds without a hit are left out; they make up all but 9.3% or so of the library. Rule as the data show it, unless noted: active = inhibition above about 30%; inactive = the rest.

SMILES | D1 allo mod | hDAT+cocaine | PostGolgi yeast | PostGolgi ctrl | Ecoli tolC | Ecoli WT expand
CCc1ccc2oc(=O)cc(CN3CCN(c4ccc(F)cc4)CC3)c2c1 | -0.48 | -0.65 | 13 | 38* | 1 | -11
CCOC(=O)c1cnc2c(C#N)c(C)nn2c1-c1ccccc1 | 3.4 | 0.69 | 3 | 32* | -2 | -2
CCCOc1ccccc1C1CC(=O)Nc2cc3c(cc21)OCCO3 (configuration not stated) | 0.4 | / | -2 | 26 | 85* | -7
COc1cc2c(cc1NC(=O)CSc1nnc(Cc3cccs3)n1C)oc1ccccc12 | / | 2.1 | -9 | 35* | 50 | -4
Cc1ccc2c(c1)NC(=O)C(CC(=O)NCCCN1CCN(c3cc(Cl)ccc3C)CC1)O2 (configuration not stated) | -2.6* | 0.00088 | -1 | 5 | 71* | 12
CCOC(=O)N1CCN(C(=O)c2cccn3c(=O)c4sccc4nc23)CC1 | -0.051 | -0.34 | 5 | 8 | -11 | 3
Cc1ccc(C(=O)Nc2nc(COc3ccccc3)cs2)s1 | -0.2 | -0.37 | -1 | 2 | 79* | -9
Cc1cccc(N=Nc2c(N)n[nH]c2-c2ccc(Cl)cc2)c1 | / | 0.11 | 5 | 34* | / | -12
O=C1OC(c2ccccc2)=C/C1=C/N1CCCCC1 | / | 1.3 | -1 | 31* | 7 | -2
COc1ccc(CC(=O)OCC(=O)NC(=O)NC2CCCCC2)cc1 | 0.62 | 0.99 | 3 | -2 | 10 | -5
O=C(N/N=C/c1ccc([N+](=O)[O-])o1)c1cc(-c2cccc(Br)c2)nc2ccccc12 | / | 0.17 | 103* | 36* | / | -13
CCOC(=O)c1cnn(-c2ccccc2)c1N | / | 0.61 | 5 | 26 | / | -8
COc1cc(-n2nnnc2SCC(=O)N2CCN(c3ccc(F)cc3)CC2)c(OC)cc1Cl | 0.18 | 0.01 | 4 | 38* | 11 | -5
COc1ccc2cc3cc(C(=O)Nc4cc(OC)c(OC)c(OC)c4)oc3nc2c1 | / | 0.098 | -7 | 13 | / | -5
O=C(c1ccc(F)cc1)C(CN1CCOCC1)c1ccccc1 (configuration not stated) | -0.38 | -0.73 | 15 | 55* | 22 | 28
CN(C)c1ccc(/C=C/c2cc[n+](C)cc2)cc1 | / | -3.7* | -6 | 2 | / | 33
Cc1ccccc1OCC(=O)NNC(=S)NC(=O)c1ccco1 | / | 0.6 | 38* | 53* | / | 23
CCC(=O)N1c2ccc(S(=O)(=O)CCC(=O)NC3CCCC3)cc2CC1C (configuration not stated) | 0.13 | 0.3 | 4 | 8 | -24 | 11
COCCNC(=O)c1ccc2c(=O)n(CCOC)c(=O)[nH]c2c1 | / | -9* | -2 | -4 | 3 | 1
COc1ccc(S(=O)(=O)NCCC(C)C)cc1C | / | -0.015 | 8 | 11 | / | 4
O=C(OCc1ccc(Cl)cc1)c1ccccc1C(=O)c1ccccc1 | / | 0.34 | 0 | 26 | / | 0
CC(C)SC1=NC(C)(C)C=C(/C=C/c2c(Cl)cccc2Cl)N1 | / | 0.69 | 1 | 74* | / | -7
O=C1c2cccnc2C(=O)N1Cc1ccc(F)cc1 | -1.2* | 0.46 | 0 | -1 | -5 | -4
CCC1SC2=NC(C)=C(C(=O)OCCOC)C(/C=C/c3ccccc3OC)N2C1=O (configuration not stated) | / | -7.6* | 9 | 18 | / | -4
O=C(N/N=C/C1C(c2ccccc2)C1(Cl)Cl)c1cccc(Br)c1 (configuration not stated) | / | -1.1 | 2 | 10 | / | 0
SMILES | D1 allo mod | hDAT+cocaine | PostGolgi yeast | PostGolgi ctrl | Ecoli tolC | Ecoli WT expand
CC1CCN(C(=O)CSc2nc3ccccc3c(=O)n2Cc2ccc3c(c2)OCO3)CC1 | / | 1.3 | -6 | 43* | / | -18
C[C@@]12CCC=C[C@H]1[C@H](c1ccc(C(F)(F)F)cc1)N(Cc1ccccc1)C2=O | / | 0.49 | / | / | / | /
CC(=O)OC1c2ccccc2C(=O)N1Cc1ccccc1Cl (configuration not stated) | 0.38 | -0.14 | 4 | 10 | 8 | 8
CCn1c(=S)sc2c(=O)[nH]c(C)nc21 | / | -9* | 7 | 10 | -3 | -11
Cc1cc(F)c(F)c(C(=O)N2CCN(C)CC2)c1Cl | -0.48 | -2.2 | -2 | 0 | -5 | 0
O=C(CSc1nnc(-c2cccs2)n1-c1ccccc1)N1CCc2ccccc21 | -0.17 | / | / | / | 5 | /
O=C1CC(N2CCN(c3ccc(F)cc3)CC2)C(=O)N1Cc1cccs1 (configuration not stated) | 0.65 | 0.85 | -9 | 5 | 6 | -6
O=C(C1CCN(S(=O)(=O)N2CCOCC2)CC1)N1CCOCC1 | 0.49 | -1.1 | 0 | 31* | -20 | -7
Cc1c(NC(=O)c2cc3nc(-c4ccc(Cl)cc4)cc(C(F)(F)F)n3n2)c(=O)n(-c2ccccc2)n1C | / | 0.87 | / | / | / | /
CCCCOc1ccc(Cl)cc1CSc1nnc(C)n1N | 0.52 | -0.9 | 5 | 1 | 26 | 7
FC(F)(F)c1nnc2ccc(N3CCOCC3)nn12 | 0.33 | -1.4 | 3 | 15 | -15 | -3
c1ccc(-c2nc(NCC3CCCO3)c3oc4ccccc4c3n2)cc1 (configuration not stated) | / | -1.4 | 2 | 53* | / | -24
O=C(Nc1ccc(S(=O)(=O)NCc2ccccc2)cc1)c1ccc(Br)o1 | / | -0.26 | / | / | / | /
C=CCn1c(SCC(=O)Nc2ccc3c(c2)OCO3)nnc1-c1cc(Br)ccc1O | -0.35 | -0.15 | 0 | 14 | 74* | -3
Cc1nc(C(=O)Nc2cc(F)cc(Cl)c2)sc1C1(C)CC(c2ccccc2)=NO1 (configuration not stated) | / | 0.81 | / | / | / | /
Cc1nc2ncnn2c(N2CCN(C(c3ccccc3)c3ccccc3)CC2)c1C | 1.2 | 3.2* | 16 | 28 | 62* | 6
c1ccc(-c2nnc(SCc3nc4ccccc4[nH]3)n2Cc2ccco2)cc1 | / | 2.5 | -5 | 4 | / | 10
CCCCCCCCCCCCCCCC(=O)OC[C@H](COP(=O)([O-])OCC[N+](C)(C)C)OC(=O)CCCCCCCCCCCCCCC | / | -0.44 | / | / | / | /
CCC(c1nnnn1C(C)(C)C)N1CCN(c2cc(Cl)ccc2C)CC1 (configuration not stated) | -0.54 | -0.026 | -8 | 28 | 28 | -8
CC(C)C(c1nnnn1CCc1ccccc1)N1CCOCC1 (configuration not stated) | -0.69 | 1 | 11 | -4 | -10 | 8
CCc1nc(N2CCCCC2C)c2oc3ccccc3c2n1 (configuration not stated) | 1.1 | 0.0047 | 18 | 24 | 100* | 9
Cc1nc(SCC(=O)Nc2cccc(Cl)c2)n[nH]1 | 1.1 | -1.4 | -4 | 44* | -16 | 10
CCOC(=O)c1[nH]c2ccc(F)cc2c1NC(=O)CN1CCN(C/C=C/c2ccccc2)CC1 | 0.84 | / | -3 | 12 | 98* | 0
Cc1cc(N)ccc1N1CCCC1 | / | -0.05 | -3 | 15 | / | -7
COC(=O)C(NC(=O)c1ccccc1)(Nc1cc(C)cc(C)n1)C(F)(F)F (configuration not stated) | / | 0.74 | / | / | / | /
c1ccc(-n2ncc3c(NCc4cccnc4)ncnc32)cc1 | / | 2.6* | 7 | 10 | -16 | 4
COc1ccc(OC)c(C2=Nn3c(nnc3-c3ccncc3)SC2)c1 | / | / | / | / | 17 | /
